The nature of assay [1]: inhibitors of TNFa-induced NFkB p65 translocation, primary screen, imaging, HUVEC, MLSMR starter and 10KST1 sets (AID 438;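 active = inhibition above 20% together with a positive visual image hit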;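 also: compound added about 3h40 before a 20 min TNFalpha stimulation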;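 as to inhibition: signal is the nuclear over cytoplasmic p65 intensity ratio per well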). The note with it: HUVEC TNFa-induced p65 nuclear translocation; cell count: measured here: nuclei count (cytotoxicity indicator), at 2.08 µM; inhibition: at 2 µM, stronger effect = higher value, 0% TNFa-plus-vehicle, 100% no-TNFa wells.
Assay [2] is described as follows: endothelial E-selectin expression blockers – imaging, HUVEC, immunofluorescence, MLSMR starter and 10KST1 sets, primary screen (AID 487;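 active = visually confirmed hit in the image check and inhibition above 20%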;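 as to inhibition: signal is fraction of cell area covered by stained E-selectin grains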;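 as to nuclei count: 100% = median nuclei count of all wells on the same plate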). To be noted: HUVEC TNFalpha-induced E-selectin immunofluorescence imaging, at 2 µM; inhibition: stronger effect = higher value; nuclei count: measured here: cell number, toxicity.
Assay [3] is described as follows: Primary imaging screen for DUSP6 inhibitors that restore phospho-Erk in transfected HeLa cells, chemical complementation (AID 609;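 active = compounds giving at least 50% inhibition in the cell-based MKP-3 phosphatase rescue imaging test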;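 as to inhibition: phospho-Erk level distribution per well compared with pooled transfected vehicle control wells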). The note with it: HeLa MKP-3 transfected, phospho-Erk imaging KS statistic, at 10 µM, cells stimulated with TPA for 15 min.
Assay [4] addresses Dual specificity protein phosphatase 6 (Homo sapiens) (UniProt Q16828). The assay is described as above. To be noted: HeLa MKP-3 transfected, phospho-Erk imaging KS statistic; at 10 µM; stronger effect = higher value; cells stimulated with TPA for 15 min.
Assay [5] has as its target Voltage-gated potassium channel subunit beta-2 (Rattus norvegicus) (UniProt P62483). The experiment in a line: inhibitors of rat Kvbeta2 reductase activity – biochemical, NADPH fluorescence, primary screen (AID 622;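 active = fluorescence slope higher than the sample average by over 3 SD, cut at about -0.22 in these data, passing the limit was not always enough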;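 also: slope of raw intensity against log time taken from 70 to 1610 s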). The note with it: recombinant KvBeta, 4-cyanobenzaldehyde reduction, at 10 µM, stronger effect = higher value.
Assay [6] shares this target. The experiment in a line: enhancers of rat Kvbeta2 NADPH turnover – biochemical, NADPH fluorescence, primary screen (AID 623;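 active = NADPH fluorescence slope more negative than the mean of all samples by about 3 SD, 99.7% confidence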;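 also: fluorescence intensity change per second fitted from 20 to 320 s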). The note with it: Recombinant KvBeta, NADPH fluorescence decrease slope, 10 min; at 10 µM; stronger effect = lower value.
The target of assay [7] is Alpha-2C adrenergic receptor (Homo sapiens) (UniProt P18825). The experiment in a line: compounds altering alpha2C-coupled GIRK flux – cell-based, HEK293 alpha2C/GIRK1/2, thallium flux, primary screen (AID 624;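 active = fluorescence slope after compound addition differing from the mean of all screened samples at 99.7% confidence, in either direction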;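 also: slope of fluorescence ratio to pre-addition baseline per second over 15 to 24 s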). The note with it: thallium flux BTC fluorescence, at 10 µM, actives lie on both sides.
Sequence of Alpha-2C adrenergic receptor (Homo sapiens) (P18825 whole entry, looked up): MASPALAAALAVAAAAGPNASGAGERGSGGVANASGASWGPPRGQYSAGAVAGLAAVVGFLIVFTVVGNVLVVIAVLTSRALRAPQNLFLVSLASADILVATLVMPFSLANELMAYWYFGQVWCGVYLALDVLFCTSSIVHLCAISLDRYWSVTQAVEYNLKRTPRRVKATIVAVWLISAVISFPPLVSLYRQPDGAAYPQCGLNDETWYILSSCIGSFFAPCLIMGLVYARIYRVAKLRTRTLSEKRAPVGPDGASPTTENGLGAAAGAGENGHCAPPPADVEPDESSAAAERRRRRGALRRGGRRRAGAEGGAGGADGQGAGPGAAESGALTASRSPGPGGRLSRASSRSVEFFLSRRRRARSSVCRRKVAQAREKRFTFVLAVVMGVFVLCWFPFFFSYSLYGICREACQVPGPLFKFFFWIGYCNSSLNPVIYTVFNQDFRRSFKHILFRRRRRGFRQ
A short description of assay [8]: inhibitors of larval lipid processing in zebrafish, primary screen, whole organism, PED6 fluorescence, gall bladder and intestine (AID 686;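 active = a full or partial loss of lipid-probe fluorescence in the fish gall bladder, intestine or both, judged by eye; inactive = no fluorescence loss, or compound toxic to the fish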;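 also: larvae 5 to 7 days old with five fish per well; signal comes from phospholipase A2 cleavage of quenched PED6 carried via bile; overnight exposure to compound and PED6 before scoring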). The note with it: Zebrafish larvae PED6 lipid processing, fluorescence scoring; screened at 20 µM (by protocol). Summed up:
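Doses: 20 µM single dose. Test system: live zebrafish larvae aged 5-7 days, whole organism. Quantity: five larvae per well. Measured by: By-eye fluorescence microscopy. Reagent: ingested quenched lipid PED6 at 100 nM. Read-out: visual per-well fluorescence inhibition score. Times: overnight exposure of larvae to compound plus PED6.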

Assay [9] in a line: loss of swimming-algae plug formation – whole organism, Chlamydomonas reinhardtii, WT vs cilia-less mutant, absorbance, 96-well, primary screen (AID 463189).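 Also: 0% = wild type cc124 cells in DMSO and 100% = ciliumless bld1 mutant cells.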 To be noted: Chlamydomonas reinhardtii gravitaxis, OD600 absorbance, 2 days; at 10 µM; stronger effect = higher value.
Where [10] appears, read: measured here: cell density z-score.
Where [11] appears, read: measured here: nuclear c-Myc green intensity z-score.
Where [12] appears, read: measured here: nuclear pErk red intensity z-score, stronger effect = higher value.

The structures appear in SMILES notation. Activity calls are given as the source filed them.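 The calls were made as follows, unless noted: active = inhibition at or above 50% relative to wild type and mutant plate controls; inactive = inhibition below 50%.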

Sequence of Dual specificity protein phosphatase 6 (Homo sapiens) (Q16828 whole entry, looked up): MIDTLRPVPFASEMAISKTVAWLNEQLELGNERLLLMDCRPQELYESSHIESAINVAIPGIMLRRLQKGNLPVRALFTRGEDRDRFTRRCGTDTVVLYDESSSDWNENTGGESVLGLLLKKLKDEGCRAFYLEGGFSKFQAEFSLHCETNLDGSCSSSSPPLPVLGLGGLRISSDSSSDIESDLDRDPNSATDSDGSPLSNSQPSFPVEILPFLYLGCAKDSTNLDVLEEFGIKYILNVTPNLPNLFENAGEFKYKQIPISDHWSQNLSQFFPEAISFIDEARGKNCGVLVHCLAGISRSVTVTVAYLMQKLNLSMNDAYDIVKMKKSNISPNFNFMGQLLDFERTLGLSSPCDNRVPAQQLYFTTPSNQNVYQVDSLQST
Sequence of Voltage-gated potassium channel subunit beta-2 (Rattus norvegicus) (P62483 whole entry, looked up): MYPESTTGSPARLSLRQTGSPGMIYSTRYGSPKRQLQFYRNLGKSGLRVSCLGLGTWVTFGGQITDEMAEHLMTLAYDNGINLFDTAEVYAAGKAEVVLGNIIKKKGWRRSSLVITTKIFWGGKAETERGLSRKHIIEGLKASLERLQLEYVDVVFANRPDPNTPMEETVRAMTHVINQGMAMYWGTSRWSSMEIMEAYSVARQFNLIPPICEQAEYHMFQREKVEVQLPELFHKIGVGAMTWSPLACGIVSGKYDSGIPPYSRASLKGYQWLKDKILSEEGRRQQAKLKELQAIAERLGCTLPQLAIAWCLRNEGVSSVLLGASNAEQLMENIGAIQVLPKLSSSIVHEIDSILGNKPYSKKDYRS

On to `COc1ccc(OC)c(NC(=O)CSc2nnc(-c3ccco3)n2-c2ccc(C(=O)O)cc2)c1`, for which the cell count in assay [1] amounted to 494. The inhibition in assay [1] was -27.8% (inactive); in assay [2], -97.7% (inactive); in assay [4], 11.9% (inactive); in assay [9], 2.3% (inactive). For the same molecule, the nuclei count in assay [2] came to 158%. Also, the figures for the z-score in assay [3] (setting [10]), in [3] (setting [11]) and in assay [3] (setting [12]) were 0.414, -0.401 and -0.476, respectively. Further, in assay [5], the fluorescence slope is -0.505 (inactive). In addition, the NADPH fluorescence slope in [6] was -3.4e-05 (inactive). Also, the slope in [7] was 0.00721 (inactive). In addition, in assay [8], the molecule was classed as inactive.
As for `COc1ccccc1N1CCN(CCOc2c(OC)cccc2OC)CC1`, the cell count in assay [1] was determined as 492. In addition, the inhibition is -10.5% (inactive) in [1], -105% (inactive) in assay [2], -3.98% (inactive) in [4] and -3.94% (inactive) in assay [9]. In assay [2], the nuclei count is 116%. For the same molecule, the z-score in assay [3] (setting [10]) is -1.56; in assay [3] (setting [11]), 1.65; in [3] (setting [12]), 0.711. The fluorescence slope in [5] was -0.469 (inactive). Besides, the NADPH fluorescence slope in [6] is -0.000262 (inactive). For the same molecule, the slope in assay [7] was 0.00445 (inactive). In addition, in assay [8], the molecule was classed as inactive.
Regarding `CC(C)Cc1nc(N2CCOCC2)c(C#N)c2c1CCC2`, in [1], the cell count stood at 488. In addition, the inhibition in assay [1] is 3.3% (inactive); in assay [2], -87.5% (inactive); in assay [4], -5.26% (inactive); in assay [9], -5.18% (inactive). In assay [2], the nuclei count was 114%. The z-score is -1.23 in assay [3] (setting [10]), 0.0175 in [3] (setting [11]) and 0.0727 in assay [3] (setting [12]). For the same molecule, in assay [5], the fluorescence slope was -0.511 (inactive). For the same molecule, the NADPH fluorescence slope in assay [6] was -1.9e-05 (inactive). Also, the slope in assay [7] is 0.00512 (inactive). The outcome in [8] is “inactive; toxic”.
Regarding `Cc1nnc2n(-c3ccccc3)c(=O)c3c4c(sc3n12)CC(C)CC4` (stereo unspecified), the cell count in assay [1] amounted to 573. Moreover, the inhibition in assay [1] was -1.3% (inactive); in assay [2], 37.3% (inactive); in assay [4] it was 16.1% (inactive); in [9], -24.5% (inactive). Further, the nuclei count in assay [2] came to 92.6%. In addition, the z-score in assay [3] (setting [10]) was -0.0616; in [3] (setting [11]) it was 0.767; in assay [3] (setting [12]), -0.493. Besides, in assay [5], the fluorescence slope was -0.396 (inactive). Further, the NADPH fluorescence slope in [6] was 1.3e-06 (inactive). For the same molecule, the slope in [7] is 0.00538 (inactive). In addition, in [8], the outcome was inactive.
With `CCCCNC(=O)C(C#N)c1nc2ccccc2nc1N1CCN(Cc2ccc3c(c2)OCO3)CC1` (stereo unspecified), the cell count in [1] worked out at 555. The inhibition in assay [1] is -0.5% (inactive); in [2], 21.5% (inactive); in assay [4] it was 15% (inactive); in assay [9] it was 12.9% (inactive). This molecule also displayed a nuclei count in assay [2] of 145%. The z-score in [3] (setting [10]) was -1.05; in assay [3] (setting [11]), -1.11; in [3] (setting [12]), 1.27. Besides, in assay [5], the fluorescence slope is -0.362 (inactive). In addition, the NADPH fluorescence slope in [6] was -1.5e-05 (inactive). In assay [7], the slope was 0.00451 (inactive). The call in [8] was inactive.
Regarding `Cc1cc(-c2cc(-c3ccc(Cl)cc3)nc(N)c2C#N)co1`, in assay [1], the cell count stood at 560. Besides, the inhibition in [1] was -6.2% (inactive); in [2], 62.4% (inactive); in [4], 7.01% (inactive); in [9], 5.58% (inactive). In assay [2], the nuclei count turned out to be 173%. Moreover, the z-score in assay [3] (setting [10]) was 0.0299; in assay [3] (setting [11]) it was -0.21; in assay [3] (setting [12]) it was -0.449. Also, the fluorescence slope in assay [5] is -0.294 (inactive). In assay [6], the NADPH fluorescence slope is 4.6e-06 (inactive). For the same molecule, in assay [7], the slope was 0.00537 (inactive). In assay [8], the molecule was called inactive.
With `COc1ccccc1C1/C(=C(/O)c2ccc(C)cc2)C(=O)C(=O)N1Cc1ccco1` (stereo unspecified), the cell count in [1] stood at 550. Further, the inhibition is 9.2% (inactive) in assay [1], 6.3% (inactive) in [2], -11.5% (inactive) in assay [4] and -13.2% (inactive) in assay [9]. This molecule registered a nuclei count in assay [2] of 101%. Besides, the z-score in assay [3] (setting [10]) was 0.623; in assay [3] (setting [11]), 0.192; in assay [3] (setting [12]) it was -1.11. Further, the fluorescence slope in [5] is -0.552 (inactive). In addition, the NADPH fluorescence slope in [6] was -6.1e-05 (inactive). In [7], the slope was 0.00643 (inactive). In assay [8], the molecule was called inactive.

Broadly, the inhibition is the change of the read-out against control, counted positive when it falls.

The values above are taken from PubChem BioAssay.
